Experimental data: PubChem BioAssay

Assay: yeast TOR pathway reporter LAP4-GFP change – cell-based, cherry picks, flow cytometry, mother/daughter gates, confirmation (AID 2271);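 further: ratio of sample to DMSO plate mean so 100% equals DMSO level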
Conditions: S. cerevisiae LAP4-GFP strain, 3 h, measured here: mother cell gate response, at 10 µM, stronger effect = higher value, 100 means same as DMSO control
Summary of the method: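 Material – Alexa Fluor 633-labelled Saccharomyces cerevisiae GFP-fusion strain, single-plex · Incubation – compound exposure 3 h at 30 °C, end-over-end rotation · Measured by – GFP by flow cytometry · Measure – median GFP fluorescence as percent of plate-mean DMSO wells · Control set – positive rapamycin (400 ng/mL), negative DMSO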

Row | SMILES | GFP response relative to DMSO [%]
1 | Cc1ccc(C(=O)NNC(=S)NC(=O)COc2ccccc2)cc1 | 203
2 | O=C(OCc1cc(Cl)ccc1OC(F)F)c1ccc([N+](=O)[O-])o1 | 120
3 | O=C(OCCOc1ccccc1)c1n[nH]c2ccccc12 | 101
4 | O=C1C=CC(=O)N1c1ccc(Sc2ccc([N+](=O)[O-])cc2)cc1 | 124
5 | CCn1c(=O)c(C(=O)Nc2ccsc2C(=O)OC)c(O)c2ccccc21 | 94.1
6 | COCC(=O)Nc1cc([N+](=O)[O-])ccc1C | 99.5
7 | O=C1/C(=C\c2ccc(O)c(O)c2)SC(=S)N1Cc1ccccc1 | 116
8 | COc1ccc(C(=O)/C=C2/C(=O)Nc3ccccc32)cc1 | 139
9 | O=C(Nc1cc(Sc2ccccn2)cc([N+](=O)[O-])c1)c1ccc(Cl)cc1 | 97.2
10 | c1ccc(-c2cccc(-c3ccccn3)n2)nc1 | 268
11 | CN1CCSc2ccc(C(=O)Nc3cccc(F)c3)cc21 | 121
12 | Cc1nn(C)cc1C(C)NC(=O)c1cc(COc2ccc(F)c(F)c2)on1 (stereo not given) | 96.2
13 | Oc1ccccc1/C=N/c1c(-c2ccco2)nc2ccccn12 | 97.2
14 | CC(C(=O)NCCc1ccc(F)cc1)N1CCN(Cc2ccccc2)CC1 (stereo not given) | 101
15 | COc1ccc(C(=O)/C=C2/C(=O)Nc3ccccc32)cc1OC | 97.5
16 | COC(=O)CNc1c(-c2ccccn2)nc2ccc(Br)cn12 | 96.1
17 | C=CCOc1ccc(/C=C2\N=C(C)OC2=O)cc1OC | 136
18 | COc1ccccc1C1CC(c2c(-c3ccccc3)c3cc(Cl)ccc3[nH]c2=O)=NN1S(C)(=O)=O (stereo not given) | 105
19 | COC(=O)Cn1nc(-c2ccccc2)c2ccccc21 | 106
20 | COc1ccccc1C(=O)NNC(=O)C(=O)Nc1cccc(Cl)c1C | 109

Row | SMILES | GFP response relative to DMSO [%]
21 | O=C(NCC(=O)N1CCCC1)c1cccs1 | 98.3
22 | COC(=O)Cc1csc(Nc2ccc(F)c(Cl)c2)n1 | 98.3
23 | O=C1C2C3C=CC(CO)(O3)C2C(=O)N1c1ccccc1-c1ccccc1 (stereo not given) | 132
24 | COC(=O)c1ccc(/C=C/C(=O)c2ccc(OC)c(OC)c2)cc1 | 117
25 | Cn1c(=O)c2ccccc2n(Cc2cccc(F)c2)c1=O | 105
26 | COc1cc(/C=C/C(=O)c2c(O)cc(C)oc2=O)cc(OC)c1O | 106
27 | O=[N+]([O-])c1cc(Cl)ccc1Sc1ccccn1 | 98.4
28 | COc1ccc(NC(=O)CCc2nc(-c3ccccc3F)no2)cc1 | 106
29 | COc1ccc(-c2nnc(NC(=O)c3ccc(S(=O)(=O)N4COCC4(C)C)cc3)o2)cc1 | 97.4
30 | C/C(CCC12CC3CC(CC(C3)C1)C2)=N\NC(N)=S | 135
31 | C=CCn1cc(/C=C/c2cc[n+](C)cc2)c2ccccc21 | 108
32 | Cc1ccc(S(=O)(=O)Cc2cc(F)c([N+](=O)[O-])cc2[N+](=O)[O-])cc1 | 223
33 | CS(=O)(=O)N1N=C(c2ccco2)CC1c1ccccc1 (stereo not given) | 100
34 | NC(=O)CSCc1c(Cl)cccc1Cl | 108
35 | N#C/C(=C\c1c(N2CCCCCC2)nc2ccccn2c1=O)C(=O)NCc1ccco1 | 92.9
36 | O=C(OCc1ccco1)c1ccc(S(=O)(=O)N2CCCCC2)cc1 | 98.4
37 | O=C(OCC(=O)N1CCN(C(=O)c2ccco2)CC1)c1cc(-c2ccc(Cl)c(Cl)c2Cl)nc2ccccc12 | 104
38 | COc1ccc(/C(C)=N/NC(=O)c2ccc(N(C)C)cc2)cc1 | 97.2
39 | O=C(c1ccccc1Br)N1CCN(c2ccccc2)CC1 | 97.2
40 | O=C(Nc1nc(-c2ccc(Cl)cc2)cs1)c1cccnc1 | 104
